S100A4 inh HTS: inhibitors of S100A4-myosin IIA peptide binding, primary screen, biochemical, fluorescence polarization, TAMRA-MyoIIA peptide. inhibition, % at 10.7 µM. Protein S100-A4 (Homo sapiens), P26447. hit rate 0.14% among 360,000;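 active = mean inhibition of at least 70% across replicates, with every replicate also reaching that level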
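Compound dosing: one dose per compound; test system: human S100A4 monomer with TAMRA-labelled myosin IIA peptide; probe or stimulus: TAMRA-labelled myosin IIA heavy-chain peptide probe, 5 nM; medium: HEPES buffer with Ca2+, pH 7.2; schedule: 5 min incubation before reading; benchmarks: neutral control DMSO, positive control TFP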
rRNA inh HTS: reduced GFP signal of wild-type E. coli, primary screen, bacterial rRNA inhibitor project, GFP/RFP fluorescence, OD600, single point | E. coli WT GFP vs humanized-ribosome RFP mutants, 24 h; hits give low values; DMSO median 0, no signal -100 | GFP signal change (wild-type ribosome), % (no concentration beside the values) | hit rate 1.6% among 350,000;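 active = significant combined selectivity score with lowered wild-type GFP, culture density cut under 30%, mutant RFP and density less affected; inactive = any of these conditions unmet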
E-selectin induc: E-selectin induction in HUVECs, primary screen, imaging, HUVEC, immunofluorescence imaging, single point; hit rate 0.37% among 260,000; P16581; activation, % at 7.58 µM; normalized: neutral wells 0, TNF-alpha wells 100;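 active = mean E-selectin-positive cell signal at least 10% of the positive control, reached in at least 60% of replicates, without over 20% cell loss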
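assay system = HUVEC, human umbilical vein endothelial cells | input = 3,000 HUVEC seeded per well | medium = EGM-2 growth medium on 0.1% gelatin-coated wells | dosing = one compound dose added by pin transfer | signal = immunofluorescence imaging | read-out basis = % PE-positive cells | control set = TNF-alpha, DMSO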
SIRT5 inh: SIRT5 desuccinylase inhibitors, primary screen, biochemical, fluorescence imaging, single point, set 5. NAD-dependent protein deacylase sirtuin-5, mitochondrial (Homo sapiens), Q9NXA8. inhibition, % at 15 µM. hit rate 1.1% among 330,000. Purified SirT5, succinyl-peptide AMC, trypsin-coupled fluorescence. AID 652115, 2013; in the data active = inhibition above about 15%
ERAP1 inh: human ERAP1 aminopeptidase inhibitors, primary screen, biochemical, single point, plate reader; recombinant ERAP1, Leu-AMC fluorescence, 60 min; inhibition, % at 10.7 µM; hit rate 0.15% among 340,000; AID 652197, 2013;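 active = mean replicate inhibition of at least 30%, or all replicates individually reaching that 30% level; inactive = mean below 30% and not every replicate reaching it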;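 also: 0% = neutral control wells and 100% = L-leucinethiol positive control wells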
MLL AF4-AF9 inh: inhibitors of AF4 peptide binding to AF9, primary screen, biochemical, AlphaScreen, biotin-AF4 peptide, FLAG-AF9, single point; Protein AF-9 (Homo sapiens), P42568; hit rate 0.47% among 350,000; inhibition, % at 10 µM;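 active = every replicate reaching a set inhibition limit, whatever the replicate mean, cut at about 25% in these data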;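 also: 0% = plate neutral control median and 100% = total signal loss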
Target sequence (P42568 whole entry, looked up): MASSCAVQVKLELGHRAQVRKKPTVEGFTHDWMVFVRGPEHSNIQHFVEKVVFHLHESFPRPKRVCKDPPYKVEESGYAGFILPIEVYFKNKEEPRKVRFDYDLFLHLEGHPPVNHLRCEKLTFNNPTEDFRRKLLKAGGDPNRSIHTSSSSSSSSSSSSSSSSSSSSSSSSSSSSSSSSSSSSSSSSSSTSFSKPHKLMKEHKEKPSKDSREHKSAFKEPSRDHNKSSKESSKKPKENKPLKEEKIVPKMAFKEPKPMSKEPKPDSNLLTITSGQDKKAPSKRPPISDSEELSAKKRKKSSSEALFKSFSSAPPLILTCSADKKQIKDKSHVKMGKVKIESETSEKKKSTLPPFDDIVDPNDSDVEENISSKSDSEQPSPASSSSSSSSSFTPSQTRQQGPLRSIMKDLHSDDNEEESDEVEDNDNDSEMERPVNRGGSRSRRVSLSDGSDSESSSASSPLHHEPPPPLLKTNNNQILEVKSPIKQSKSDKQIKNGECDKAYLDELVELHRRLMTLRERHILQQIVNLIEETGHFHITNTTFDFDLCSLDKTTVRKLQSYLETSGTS
Active calls of the source: *. Sampled rows, rich in hits. Any-hit rate of the full collection: about 3.4%.

`Cc1ccc(S(=O)(=O)Nc2ccc3c(c2)CC(=O)N([C@H](C)CO)C[C@H](C)[C@H](CN(C)Cc2ccc(C(F)(F)F)cc2)O3)cc1` gave rRNA inh HTS -1.1 and E-selectin induc 0.3.
`CCCN1C(=O)/C(=C\C=C2\N(CC)c3ccccc3C2(C)C)SC1=S` gave S100A4 inh HTS -42.8, rRNA inh HTS 9.5, E-selectin induc 2.9, SIRT5 inh -3.1, ERAP1 inh -1.0 and MLL AF4-AF9 inh -0.9.
Cc1ccc(S(=O)(=O)Nc2ccc3c(c2)C(=O)N([C@@H](C)CO)C[C@@H](C)[C@H](CN(C)CC2CCCCC2)OCCCC[C@H](C)O3)cc1 was read as S100A4 inh HTS 7.7, rRNA inh HTS -3.7, E-selectin induc 0.0, SIRT5 inh -0.6, ERAP1 inh -1.0 and MLL AF4-AF9 inh 8.0.
`COc1ccccc1CNC(=O)C[C@H]1C[C@@H]2c3cc(NC(=O)c4cccnc4)ccc3O[C@@H]2[C@@H](CO)O1` gave S100A4 inh HTS -6.3, rRNA inh HTS -0.3, E-selectin induc -0.2, SIRT5 inh -3.7, ERAP1 inh 4.3 and MLL AF4-AF9 inh -1.0.
For COc1ccc(CN(C)C[C@@H]2Oc3ccc(NC(=O)C4CCCCC4)cc3CC(=O)N([C@H](C)CO)C[C@@H]2C)cc1 the results were S100A4 inh HTS -2.1, rRNA inh HTS 0.8, SIRT5 inh 2.4, ERAP1 inh 3.5 and MLL AF4-AF9 inh -1.4.
Screening CN(C)c1cc[n+](CC(=O)Nc2ccc(OC(F)F)cc2)cc1 returned S100A4 inh HTS 6.5, rRNA inh HTS 15.8, E-selectin induc -0.2, SIRT5 inh 4.0, ERAP1 inh 106.8* and MLL AF4-AF9 inh -2.8.
For COc1ccccc1S(=O)(=O)N(C)C[C@@H]1Oc2cc(C#CCC(C)C)ccc2S(=O)(=O)N([C@H](C)CO)C[C@H]1C the results were S100A4 inh HTS 2.6, rRNA inh HTS 0.5, SIRT5 inh 28.3*, ERAP1 inh 2.7 and MLL AF4-AF9 inh 2.1.
For Cc1cc(N(CCO)CCO)ccc1N=Nc1cc(F)ccc1F the results were S100A4 inh HTS -3.7, rRNA inh HTS -52.4, E-selectin induc 6.6, SIRT5 inh 5.0, ERAP1 inh 3.9 and MLL AF4-AF9 inh 35.2*.
For O=[N+]([O-])c1ccc(N2CCN(C(=S)NCc3ccc(Cl)cc3)CC2)cc1 the results were S100A4 inh HTS -0.6, rRNA inh HTS -16.8, SIRT5 inh 1.8, ERAP1 inh 0.8 and MLL AF4-AF9 inh 33.6*.
`COc1ccc(NS(=O)(=O)c2ccc3c(c2)[C@H]2C=CC[C@H]2[C@@H](c2ccc(C(=O)O)cc2)N3)cc1` gave S100A4 inh HTS -4.8, rRNA inh HTS -2.5, E-selectin induc 0.0, SIRT5 inh 44.2*, ERAP1 inh 31.9* and MLL AF4-AF9 inh 16.9.
Screening O=C1CCC(=O)N1CNc1ccc(Oc2ccccc2)cc1 returned S100A4 inh HTS -3.1, rRNA inh HTS -13.3*, SIRT5 inh 0.7, ERAP1 inh 1.7 and MLL AF4-AF9 inh 6.9.
Screening O=C(C[C@@H]1CC[C@@H](NC(=O)NC2CCCC2)[C@H](CO)O1)NCc1ccc(F)cc1 returned S100A4 inh HTS 120.0*, rRNA inh HTS 1.8, E-selectin induc 0.0, SIRT5 inh 3.3, ERAP1 inh 1.0 and MLL AF4-AF9 inh -3.5.
Screening COc1ccc2c3c([nH]c2c1)[C@@H](CO)N(C)CC31CN(S(=O)(=O)c2cn(C)cn2)C1 returned S100A4 inh HTS -27.2, rRNA inh HTS 5.2, E-selectin induc -0.1, ERAP1 inh 0.4 and MLL AF4-AF9 inh 0.7.
For COc1cccc(C2c3cc4c(cc3OC(N3CCCC3)C2C)OCO4)c1O (centres undefined) the results were S100A4 inh HTS -1.3, rRNA inh HTS -19.5*, E-selectin induc 0.0, ERAP1 inh 3.2 and MLL AF4-AF9 inh 10.8.
Screening CSc1nnc(-c2cc[n+](C)cc2)n1CCO returned S100A4 inh HTS -14.0, rRNA inh HTS 0.2, E-selectin induc 1.7, SIRT5 inh -5.0, ERAP1 inh 101.5* and MLL AF4-AF9 inh -0.3.
`COc1ccc(C)cc1NC(=O)CCN1CCN(c2ccccc2)CC1` gave S100A4 inh HTS 10.9, rRNA inh HTS -1.2, E-selectin induc 0.0, SIRT5 inh -2.8, ERAP1 inh 0.6 and MLL AF4-AF9 inh 4.5.

Screens from PubChem.
